Kir21 inh: blocks the mouse Kir2.1 inward-rectifier potassium channel | HEK293-Kir2.1, FluxOR thallium flux fluorescence; hits give low values | B-score at 10 µM | hit rate 0.85% among 310,000;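 active = fluorescence ratio B-score at or below minus 3 SD of library scores, with starting-brightness B-score within 2 SD, cut at about -4.2 in these data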;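 also: channel flux triggered by added potassium and thallium sulfate stimulus; B-score of peak minus minimum fluorescence over baseline after thallium stimulus; more negative B-score means stronger Kir2.1 block with less thallium influx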
SR-BI DiI-HDL act: SR-BI HDL lipid transfer activation. CHO ldlA[mSR-BI] cells, DiI-HDL uptake fluorescence, 3 h; 100 = double the neutral-control signal. activation, % at 12.5 µM. hit rate 0.096% among 320,000. AID 504775;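 active = mean replicate activation of at least 60% and every replicate at or above 60%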;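 also: 0% = median plate neutral-control signal and 100% = twice that signal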
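material = CHO ldlA[mSR-BI] cells | medium = Ham's F12 with 0.5% BSA, HEPES 25 mM, pH 7.4 | reagent = fluorescent DiI-HDL, 10 µg/mL final | compound dosing = single-point compound dose | incubation = 3 h, 37 °C | measured by = bottom-read fluorescence, 550/595 nm | measure = HDL uptake via cellular fluorescence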
SR-BI HDL uptake: blocks mouse SR-BI lipid uptake from DiI-HDL | ldlA[mSR-BI] CHO cells, DiI-HDL uptake fluorescence, 3 h | inhibition, % at 12.5 µM | hit rate 0.96% among 320,000;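 active = mean replicate inhibition of at least 70% and a set share of replicates each scoring 70 or more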;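 also: 0% = median of neutral control wells and 100% = median of positive control wells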
TMEM16A inh: inhibitors of mouse TMEM16A calcium-activated chloride channel; Q8BHY3; HEK293 TMEM16A/YFP iodide influx fluorescence, ionomycin; normalized B-score (activity score, 25-100; higher = stronger inhibition) at 10 µM; hit rate 1.2% among 310,000; AID 588511;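 active = ratio plate-corrected score three or more library SD toward inhibition, starting fluorescence score within five deviations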;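 also: score derived from kinetic fluorescence span divided by baseline fluorescence per well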
Target sequence (Q8BHY3 whole entry, looked up): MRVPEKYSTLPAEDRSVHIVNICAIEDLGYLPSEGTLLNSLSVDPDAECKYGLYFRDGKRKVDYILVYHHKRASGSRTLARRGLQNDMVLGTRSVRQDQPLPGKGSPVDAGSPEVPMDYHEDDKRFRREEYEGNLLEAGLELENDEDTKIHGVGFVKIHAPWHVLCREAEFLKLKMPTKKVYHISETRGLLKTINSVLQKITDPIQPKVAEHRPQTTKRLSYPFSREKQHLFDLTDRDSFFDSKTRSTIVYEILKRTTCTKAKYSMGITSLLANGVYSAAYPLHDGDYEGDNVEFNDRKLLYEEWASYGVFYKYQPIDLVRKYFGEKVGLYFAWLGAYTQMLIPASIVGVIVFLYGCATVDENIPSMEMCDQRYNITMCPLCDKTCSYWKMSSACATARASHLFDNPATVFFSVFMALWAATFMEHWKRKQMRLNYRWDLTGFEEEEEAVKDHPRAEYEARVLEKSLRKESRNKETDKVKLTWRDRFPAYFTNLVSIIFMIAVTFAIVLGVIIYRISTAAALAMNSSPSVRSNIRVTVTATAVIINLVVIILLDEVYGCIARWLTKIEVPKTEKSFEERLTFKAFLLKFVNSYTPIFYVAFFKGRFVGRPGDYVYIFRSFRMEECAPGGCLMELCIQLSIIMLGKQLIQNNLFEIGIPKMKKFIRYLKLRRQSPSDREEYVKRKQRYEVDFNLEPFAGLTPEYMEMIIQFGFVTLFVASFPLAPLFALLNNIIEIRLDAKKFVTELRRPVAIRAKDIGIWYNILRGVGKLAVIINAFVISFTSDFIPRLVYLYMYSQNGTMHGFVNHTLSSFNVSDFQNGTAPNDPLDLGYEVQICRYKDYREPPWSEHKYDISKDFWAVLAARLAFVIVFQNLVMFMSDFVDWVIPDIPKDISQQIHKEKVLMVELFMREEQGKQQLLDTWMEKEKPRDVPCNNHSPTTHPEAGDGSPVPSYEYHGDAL
ANO1 activ: mouse TMEM16A channel activation, primary screen; hit rate 0.3% among 340,000; B-score at 10 µM; AID 623877; HEK293 TMEM16A/YFP-H148Q/I152L, iodide quench fluorescence; hits give low values; Q8BHY3;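 active = fluorescence-ratio B-score plate-corrected deviation score at least 3 library SD below zero, with starting fluorescence score within 5 deviations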;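 also: channel opened by trigger with iodide after compound preincubation; score built on the fluorescence ratio of max minus min over baseline; more negative score means more quench and so TMEM16A activation or potentiation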
FID counter: counter-screen for HCV NS3 helicase inhibitors: DNA intercalator displacement | DNA fluorescent intercalator displacement, fluorescence | inhibition, % at 7.9 µM | hit rate 0.17% among 290,000 | AID 1845; in the data active = inhibition above about 37%;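 also: 0% = vehicle and 100% = reference compound; higher means more ethidium bromide displaced from hairpin DNA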
TMEM16A reconf: TMEM16A (mouse) chloride channel inhibition, re-confirmation; shares compounds with TMEM16A inh; inhibition, % at 10 µM; hit rate 39% among 2,300; HEK293 TMEM16A/YFP-H148Q, iodide quench fluorescence; ionomycin added to raise cell calcium;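 active = mean duplicate percent inhibition, scaled so buffer wells are 0 and the reference blocker 100, over three buffer SD above buffer mean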
HEK293 Ca mobil: alters calcium mobilization in TMEM16A HEK293 cells, counter-screen; AID 652231; TMEM16A/YFP HEK293, Fluo4 calcium mobilization; shares compounds with TMEM16A inh; calcium response (% of ionomycin), % at 10 µM; hit rate 2% among 2,300;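 active = duplicate-averaged calcium signal over 20% of the ionomycin maximum, relative to buffer baseline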;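 also: each well's signal is peak minus trough fluorescence divided by its pre-addition baseline; 0% = buffer wells and 100% = ionomycin wells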
YFP-HEK293 quench: acts in parental YFP-HEK293 cells lacking TMEM16A, counter-screen; shares compounds with TMEM16A inh; iodide YFP quench, ionomycin; YFP ratio F(max-min)/F0 at 10 µM; 2,300 tested, under 10 active; AID 652233;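 active = yellow fluorescent protein signal ratio exceeding the buffer control mean by over 5 SD of those controls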;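 also: ratio is mean of duplicate wells from kinetic YFP trace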
ClC-1 rat inh: blocks the rat ClC-1 voltage-dependent chloride channel. shares compounds with TMEM16A inh. CHO ClC-1-YFP, iodide influx fluorescence quench; iodide control reads 0, buffer control 100. ratio percent, % at 10 µM. 2,300 tested, under 10 active. AID 652236;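 active = duplicate-mean ratio percent above the mean of iodide-only control wells, which defines zero, plus 5 of their SD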;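 also: higher percent means stronger block of ClC-1 iodide influx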
Active calls of the source: *; i = inactive; . = no result given. An excerpt weighted towards active compounds, which were near 3% of everything screened.

SMILES	Kir21 inh	SR-BI DiI-HDL act	SR-BI HDL uptake	TMEM16A inh	ANO1 activ	FID counter	TMEM16A reconf	HEK293 Ca mobil	YFP-HEK293 quench	ClC-1 rat inh
CCc1sc(/C=C(/C#N)C(N)=S)cc1[N+](=O)[O-]	.	-39	39	.	i	-8	.	.	.	.
CC(=O)Nc1sc(N/N=C/c2ccccc2)nc1-c1ccc(C)cc1	1.3	.	.	i	i	-5	.	.	.	.
COc1ccc(OC)c(NC(=O)C2CCN(S(=O)(=O)c3ccc4c(c3)OCCO4)CC2)c1	0.02	-2	2	i	i	.	.	.	.	.
CCOC(=O)c1cc(C)n(S(=O)(=O)c2ccc(C)cc2)c1C	-0.9	-34	34	100*	i	-2	18%*	i	-1.1	-4
O=C(CSc1nc2ccc([N+](=O)[O-])cc2[nH]1)NC1CCCCC1	-0.97	-2	2	25*	i	2	i	i	-0.98	-8
O=C(COC(=O)c1cccs1)Nc1cccc(S(=O)(=O)N2CCCCC2)c1	.	-10	10	.	i	.	.	.	.	.
CCOC(=O)c1sc(NC(=O)c2ccncc2)c(C#N)c1C	0.97	15	-15	25*	i	0	35%*	i	-1.1	-23
Cc1ccc(C)c(S(=O)(=O)C(C#N)c2nc3ccccc3nc2N2CCOCC2)c1 (stereo unspecified)	-1.2	2	-2	25*	i	-16	22%*	i	-0.89	-14
O=C(O)c1cc(NC(=O)c2ccco2)cc(NC(=O)c2ccco2)c1	-1.1	.	.	i	i	-6	.	.	.	.
C=CCNc1ncnc2c1[nH]c1ccc(Cl)cc12	-0.5	10	-10	100*	i	9	58%*	i	-0.97	-28
CC(=O)c1ccc(NC(=O)CSc2nnc3ccc(-c4ccccn4)nn23)cc1	-0.25	3	-3	i	i	.	.	.	.	.
CC1(C)CC(=O)C2=C(C1)OC(N)=C(C#N)C2c1cccs1 (stereo unspecified)	0.54	26	-26	i	i	0	.	.	.	.
COC(=O)c1ccc(C(=O)N2CCCC(N3CCN(c4ccc(F)cc4)CC3)C2)nc1 (stereo unspecified)	0.76	-1	1	i	i	-28	.	.	.	.
Cc1cc(C(=O)CSc2nc3ccccc3[nH]2)c(C)n1CC1CCCO1 (stereo unspecified)	-0.95	-6	6	25*	i	-23	i	i	-1.2	-30
CC1CCN(C(=O)C(NS(=O)(=O)c2cccc3nsnc23)c2ccccc2)CC1 (stereo unspecified)	1.1	33	-33	i	i	-13	i	i	-1.4	-18
COCCn1c(CN2CCN(c3ccc(OC)cc3)CC2)nc2c1c(=O)n(C)c(=O)n2C	1.1	7	-7	25*	i	-14	i	i	-1.2	-3
COc1ccc(N=c2cc(-c3ccc(OC)cc3)oc3ccccc23)cc1	-3.8	-61	61	i	i	-4	.	.	.	.
CCCOc1ccc(C(=O)NNC(=S)NC(=O)c2ccco2)cc1	-0.62	14	-14	100*	i	-17	43%*	62%*	-1	-10
CCCC1c2ccc(C)n2CCN1C(=O)Nc1ccccc1Cl (stereo unspecified)	-0.97	-19	19	i	i	-10	.	.	.	.
CCNC(=O)C1CC(=O)N(c2ccc(Br)cc2)C1 (stereo unspecified)	0.01	30	-30	i	i	0	i	i	-0.97	-4
COc1ccc(NC(=S)NC(NC(=O)c2cccc(C)c2)C(Cl)(Cl)Cl)c([N+](=O)[O-])c1 (stereo unspecified)	.	-28	28	i	i	5	.	.	.	.
CCCNc1c(NC(=O)C2CCC(C)CC2)c(=O)oc2ccccc12 (stereo unspecified)	-0.02	-14	14	i	i	-13	.	.	.	.
COC(=O)C1=C(C)N(C)C(=O)NC1c1ccsc1 (stereo unspecified)	-2.4	21	-21	i	i	-2	.	.	.	.
COC(=O)c1ccc(CSc2nnnn2-c2ccccc2)o1	-0.03	39	-39	100*	i	-13	i	i	-0.91	-2
CC1CC(C)CN(c2ncnc3c2cnn3Cc2ccc(Cl)cc2)C1 (stereo unspecified)	1.7	5	-5	25*	i	-2	i	i	-1	-2
SMILES	Kir21 inh	SR-BI DiI-HDL act	SR-BI HDL uptake	TMEM16A inh	ANO1 activ	FID counter	TMEM16A reconf	HEK293 Ca mobil	YFP-HEK293 quench	ClC-1 rat inh
COCCn1nnnc1C(c1ccccc1)N1CCN(c2ccccc2)CC1 (stereo unspecified)	0.13	0	0	i	i	-22	.	.	.	.
CSc1ccc(CN(C)C(=O)COc2ccc(C(=O)c3ccccc3)cc2)cc1	1.7	-9	9	100*	i	-39	i	i	-1.3	-7
COc1ccc2cc([C@H](C)C(=O)N(C)Cc3ccccc3N3CCCC3)ccc2c1	0.17	.	.	i	i	-32	22%*	i	-0.9	3
CCOc1ccccc1N1CCN(C(=O)c2cccs2)CC1	0.02	-6	6	i	i	-24	.	.	.	.
CCn1c(NC(=O)C2CCCCC2)nc2ccccc21	-1.3	.	.	i	i	-6	.	.	.	.
O=C(O)C1CCCN(S(=O)(=O)c2ccc(-c3ccc(=O)[nH]n3)s2)C1 (stereo unspecified)	0.7	-3	3	i	i	3	.	.	.	.
O=C(NC1CCCCC1)C1CCN(S(=O)(=O)c2cccc3nonc23)CC1	0.35	30	-30	i	i	-5	.	.	.	.
C=CCc1ccc(O)c(-c2cc(CC=C)ccc2O)c1	-4.1	-17	17	100*	i	-10	32%*	i	-0.88	-4
Cc1csc2nc(COC(=O)c3ccc(Cl)c([N+](=O)[O-])c3)cc(=O)n12	.	11	-11	.	i	.	.	.	.	.
Cc1cc(Cl)ccc1OCCCC(=O)Nc1cccnc1	0.02	21	-21	25*	i	-8	22%*	i	-0.86	-2
COc1c2c(cc3oc(CO[C@@H]4O[C@H](CO)[C@@H](O)[C@H](O)[C@H]4O)cc(=O)c13)O[C@H](C(C)(C)O)C2	.	23	-23	.	i	.	.	.	.	.

Source: PubChem BioAssay
